What was measured:
[1] = Thermogravimetric analysis; format: physicochemical; conditions: TGA
Procedure, shortened: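 Samples of about 5 mg in platinum pans heated from 5 °C to 900 °C at 10 °C per min under nitrogen flowing at 60 mL per min; percentage weight loss recorded against temperature.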

[2] = Blood compatibility study; format: cell-based; conditions: rat, heparinized whole blood
Procedure, shortened: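 Rat heparinized blood (0.2 mL) added to 3 mL normal saline containing test material at 1000 µg/mL, saline-only negative and distilled-water positive controls; 1 h at 37 °C with shaking; centrifuged 6000 rpm, 20 min; filtered supernatant read at 545 nm for released hemoglobin; activity = (sample − negative control absorbance)/positive control absorbance.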

[3] = In vivo pharmacokinetic study, intravenous; design: species or system female Wistar rats; conditions: rat
Procedure, shortened: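 Eight-week-old female Wistar rats (250 ± 10 g), single i.v. dose of test compound solution at 10 mg/kg (nanoparticles at equivalent dose), saline control group. Tail-vein blood (300 µL) at 1–38 h into heparinized tubes; plasma by chilled centrifugation; acetonitrile protein precipitation, nitrogen drying, methanol reconstitution; HPLC-UV with plasma calibration 0.5–20 µg/mL; mean ± SD, n = 6.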

[4] = female, Wistar, plasma, iv, 10 mg/kg
[5] = i.v., DZ 10 mg/kg equivalent, n = 6, listed as DZ-Solution

Temperature at which decomposition started [1]: 340–350 °C | MRT inf [3, 4]: 2.97 ± 0.95 h | Tmax [3, 4]: 1 ± 0.78 h | AUC(0-inf) ([3]; female, Wistar, plasma, iv, 10 mg/kg, AUC0−∞, DZ 10 mg/kg equivalent, n = 6): 2300 µg·h/mL | Cmax ([3]; female, Wistar, plasma, iv, 10 mg/kg, C max, DZ 10 mg/kg equivalent, n = 6): 382 µg/mL | half-life ([3]; female, Wistar, plasma, iv, 10 mg/kg, t1/2, rat, DZ 10 mg/kg equivalent, n = 6): 3.45 h | AUC0−∞ [3, 5]: 2299.73 ± 0.67 µg·h/mL | C max [3, 5]: 381.59 ± 1.12 µg/mL | t1/2 [3, 5]: 3.44 ± 0.44 h
Compound: O=c1c(-c2ccc(O)cc2)coc2cc(O)ccc12 [DZ, daidzein]
hemolysis at 1 h, 1000 µg/mL [2]: 0.98 ± 0.14%
